Test results: ChEMBL document CHEMBL1147555, “2,3-diarylpyran-4-ones: a new series of selective cyclooxygenase-2 inhibitors” (Bioorg Med Chem Lett, 2004); call rule not given here

Assays:
[1] = molecular target: T1, Prostaglandin G/H synthase 1 (Mus musculus) (UniProt P22437); assay: In vitro percentage inhibitory activity against prostaglandin G/H synthase 1 from freshly harvested mouse peritoneal macrophages at 10 ug/mL
T1 sequence (whole entry): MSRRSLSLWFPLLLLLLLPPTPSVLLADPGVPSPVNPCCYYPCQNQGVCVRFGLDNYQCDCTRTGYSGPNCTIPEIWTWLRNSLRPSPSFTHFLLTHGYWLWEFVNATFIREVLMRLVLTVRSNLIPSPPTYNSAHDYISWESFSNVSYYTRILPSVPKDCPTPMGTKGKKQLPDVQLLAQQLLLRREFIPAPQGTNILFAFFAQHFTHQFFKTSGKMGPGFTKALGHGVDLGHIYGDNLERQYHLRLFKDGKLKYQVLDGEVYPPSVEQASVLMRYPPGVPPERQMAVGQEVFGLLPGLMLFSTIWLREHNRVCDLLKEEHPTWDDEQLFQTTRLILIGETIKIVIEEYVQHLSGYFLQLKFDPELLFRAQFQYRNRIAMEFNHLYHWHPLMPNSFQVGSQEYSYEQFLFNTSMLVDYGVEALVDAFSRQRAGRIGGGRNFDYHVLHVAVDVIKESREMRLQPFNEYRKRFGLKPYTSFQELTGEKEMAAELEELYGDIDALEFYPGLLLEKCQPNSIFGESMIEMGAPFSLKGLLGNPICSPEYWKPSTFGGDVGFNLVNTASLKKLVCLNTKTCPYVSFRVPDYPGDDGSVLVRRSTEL

[2] = molecular target: T2, Prostaglandin G/H synthase 2 (Mus musculus, UniProt Q05769); assay: Inhibitory activity against Prostaglandin G/H synthase 2 from freshly harvested mouse peritoneal macrophages
T2 sequence (Q05769 whole entry): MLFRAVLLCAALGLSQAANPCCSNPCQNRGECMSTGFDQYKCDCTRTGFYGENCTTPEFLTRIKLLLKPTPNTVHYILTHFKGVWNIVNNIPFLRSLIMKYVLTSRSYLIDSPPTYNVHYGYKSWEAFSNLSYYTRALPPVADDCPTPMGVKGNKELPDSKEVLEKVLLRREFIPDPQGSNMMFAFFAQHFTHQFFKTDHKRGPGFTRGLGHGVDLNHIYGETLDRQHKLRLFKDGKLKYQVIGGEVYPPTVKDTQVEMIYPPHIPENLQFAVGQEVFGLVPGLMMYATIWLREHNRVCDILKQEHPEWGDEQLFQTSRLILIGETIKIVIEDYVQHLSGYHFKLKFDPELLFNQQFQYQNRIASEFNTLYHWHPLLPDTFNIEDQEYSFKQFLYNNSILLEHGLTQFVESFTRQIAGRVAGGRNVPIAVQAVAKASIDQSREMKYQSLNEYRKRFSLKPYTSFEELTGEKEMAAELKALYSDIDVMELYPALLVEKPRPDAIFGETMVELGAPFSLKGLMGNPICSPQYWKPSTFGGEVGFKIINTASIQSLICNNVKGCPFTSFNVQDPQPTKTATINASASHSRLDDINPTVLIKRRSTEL

[3] = molecular target: T2, Prostaglandin G/H synthase 2; assay: In vitro inhibitory activity against Prostaglandin G/H synthase 2 from freshly harvested mouse peritoneal macrophages; Not active
[4] = system: Rattus norvegicus; assay: Inhibitory effect of compound on carrageenan-induced rat paw edema administered p.o. at 3 mg/kg; type: functional; settings: route oral
Method in brief: (§1)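 Compound given orally; paw swelling measured and expressed as percent inhibition, five animals per group.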

[5] = system: Rattus norvegicus; assay: Inhibitory effect of compound on carrageenan-induced rat paw edema administered p.o. at 10 mg/kg; type: functional; settings: route oral; method in brief: as §1
[6] = molecular target: T3, Prostaglandin G/H synthase 2 (Mus musculus) (UniProt Q05769); assay: In vitro percentage inhibition of Prostaglandin G/H synthase 2 from freshly harvested mouse peritoneal macrophages at 10 ug/ml
T3 sequence (whole entry): T2 sequence (Q05769 whole entry)

[7] = Time of maximum plasma concentration in rat; type: ADME, organism-based
[8] = Plasma half-life in rat; type: ADME, organism-based
[9] = Maximum plasma concentration in rat; type: ADME, organism-based

inhibition [1] [%]	IC50 [2] [nM]	SMILES	inhibition in vivo at 10 mg/kg [5] [%]	other results
70	87.9	CS(=O)(=O)c1ccc(-c2occ(Cl)c(=O)c2-c2ccc(-c3ccccc3)c(F)c2)cc1		
< 5	2340	CS(=O)(=O)c1ccc(-c2occ(Cl)c(=O)c2-c2cc(F)cc(F)c2)cc1		
< 5		CS(=O)(=O)c1ccc(-c2occ(Cl)c(=O)c2-c2ccc(OCc3ccccc3)cc2)cc1		IC50 [3]: Not Active
< 5	1420	CS(=O)(=O)c1ccc(-c2occ(Cl)c(=O)c2-c2cccc(Cl)c2)cc1		
< 5		CS(=O)(=O)c1ccc(-c2occ(Cl)c(=O)c2-c2ccc(F)cc2)cc1	33	inhibition in vivo at 3 mg/kg [4]: 20%
		CS(=O)(=O)c1ccc(-c2oc3ccccc3c(=O)c2-c2cccnc2)cc1	25	
< 5	1080	CS(=O)(=O)c1ccc(-c2occ(Cl)c(=O)c2-c2ccccc2)cc1		
< 5	836	CS(=O)(=O)c1ccc(-c2occ(Cl)c(=S)c2-c2ccc(F)cc2)cc1		
< 5	736	CS(=O)(=O)c1ccc(-c2occ(Cl)c(=O)c2-c2ccsc2)cc1	13	
< 5	1430	CS(=O)(=O)c1ccc(-c2occ(Cl)c(=O)c2-c2cccc(F)c2)cc1		
< 5	1760	Cc1ccc(-c2c(-c3ccc(S(C)(=O)=O)cc3)occ(Cl)c2=O)cc1		
< 5	6860	COc1ccc(-c2c(-c3ccc(S(C)(=O)=O)cc3)occ(Cl)c2=O)cc1		
		COc1ccc2c(c1)c(CC(=O)O)c(C)n2C(=O)c1ccc(Cl)cc1 [INDOMETHACIN]	42	
< 5	7050	CS(=O)(=O)c1ccc(-c2occ(Cl)c(=O)c2-c2cccnc2)cc1		
< 5		CS(=O)(=O)c1ccc(-c2occ(Cl)c(=O)c2-c2ccc(Cl)cc2)cc1		
68	91.6	CS(=O)(=O)c1ccc(-c2occ(Cl)c(=O)c2-c2ccc(-c3ccccc3)cc2)cc1	21	
17		CS(=O)(=O)c1ccc(-c2occ(Cl)c(=O)c2-c2ccc(O)cc2)cc1		IC50 [3]: Not Active
< 5		CS(=O)(=O)c1ccc(-c2occ(Cl)c(=O)c2-c2cccs2)cc1		inhibition [6]: 9%
< 5		CS(=O)(=O)c1ccc(-c2occ(Cl)c(=O)c2-c2cccc(-c3ccccc3)c2)cc1		IC50 [3]: Not Active
14	720	CCc1ccc(-c2c(-c3ccc(S(C)(=O)=O)cc3)occ(Cl)c2=O)cc1	4	
19	6310	CS(=O)(=O)c1ccc(-c2occ(Cl)c(=O)c2-c2ccccc2F)cc1		
< 5	2240	CS(=O)(=O)c1ccc(-c2occc(=O)c2-c2ccc(F)cc2)cc1		
6	1390	CS(=O)(=O)c1ccc(-c2occ(Cl)c(=O)c2-c2ccc(F)cc2F)cc1		inhibition in vivo at 3 mg/kg [4]: 20%
		Cc1ccc(-c2cc(C(F)(F)F)nn2-c2ccc(S(N)(=O)=O)cc2)cc1 [CELECOXIB]	42	inhibition in vivo at 3 mg/kg [4]: 29%
20	1230	CS(=O)(=O)c1ccc(-c2occ(Cl)c(=O)c2-c2ccc(F)c(F)c2)cc1	37	inhibition in vivo at 3 mg/kg [4]: 10%; Tmax [7]: 4 h; half-life [8]: 3.7 h; Cmax [9]: 5100 ng/mL
